b-catenin transl = beta-catenin nuclear translocation modulation. 0.3% of 190,000 active. HeLa beta-catenin nuclear translocation, immunofluorescence imaging. AID 1665. nuclear translocation activity, % at 5 µM;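 active = nuclear translocation activity above 50% at 5 µM, with a well cell count of 50 or more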;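 also: per-cell ratio of nuclear to cytoplasmic median beta-catenin stain intensity; plate controls were DMSO negative control for no effect and GSK-3 inhibitor IX positive control for full effect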
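Test system: human HeLa cell line; Doses: 5 µM primary, 0.02–20 µM confirmation; Incubation: 24 h compound exposure, 37°C; Detection: beta-catenin immunofluorescence imaging with DAPI; Read-out: beta-catenin nuclear/cytoplasmic ratio, % activation.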
CHOP inh = inhibitors of CHOP induction in ER stress response | CHO-K1 CHOP-promoter luciferase, tunicamycin-induced, 15-18 h | inhibition, % at 10 µM | 3.8% of 220,000 active;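 active = compounds that reduced the stress-induced luciferase reporter signal by more than about 70% of percent inhibition, limit read from the data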;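 also: 0% = tunicamycin plus vehicle and 100% = wells without tunicamycin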
Lmaj promast = Leishmania major promastigote growth inhibition | Leishmania major promastigotes, resazurin fluorescence viability | inhibition, % at 10 µM | 9% of 200,000 active | AID 1063; in the data active = inhibition above about 50%;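 also: promastigotes grown with compound for 44 hours at 28 °C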
Autophagy HCS = modulators of autophagy. MEF GFP-LC3 puncta imaging; test concentration mostly 10 µM. AID 463193. calls only at 10 µM (by protocol). 0.98% of 190,000 active;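 active = percentage of spot-positive cells more than 3 SD above its plate mean, without a fluorescence outlier flag or 80% toxicity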;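 also: spot-positive cell cutoff set from DMSO-treated cells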
Dynein transport = dynein cargo transport inhibition. 3617.4 mouse cells, GR-EGFP nuclear translocation imaging; test concentration mostly 20 µM; stimulated with dexamethasone, 1 µM; hits give low values. z-score, hits read low. 0.47% of 220,000 active. AID 1381;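 active = plate z-score of nuclear minus cytoplasmic receptor signal below a set negative limit, without overly bright fluorescence or cell loss, cut at about -3.5 in these data, passing the limit was not always enough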;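 also: z-score of nuclear minus cytoplasmic ring GR-EGFP intensity difference per well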
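Medium: Induction medium lacking tetracycline, stripped serum | Probe or stimulus: 1.0 µM final dexamethasone stimulus | Schedule: 48 h induction, then 1 h compound, then 30 min agonist, 37 °C | Signal: Automated 10x imaging of fixed Hoechst-stained cells | Evaluation: Per-cell GR-EGFP intensity, nucleus versus surrounding cytoplasmic ring, well-averaged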
MT stabilize HCS = microtubule stabilization, imaging screen | % tubulin-high responders, % at 10 µM | AID 2205 | 0.83% of 200,000 active | HeLa tubulin immunostaining HCS, 24 h; share of cells brighter than vehicle mean+2SD;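 active = plate Z-score above 3 for both tubulin-high and condensed-nucleus cell shares, with cell loss under 80%, at 10 µM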;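 also: anti alpha tubulin signal scored within the nucleus-defined area of each cell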
An asterisk follows results filed as active; i = inactive; nt = no result given; + = active, no number. Rows were chosen to be rich in hits. Some 12% of all compounds tested hit in one or more screens of this group.

SMILES | b-catenin transl | CHOP inh | Lmaj promast | Autophagy HCS | Dynein transport | MT stabilize HCS
CC(C)/C=C/C(=O)N1CCC(N2CCC(C(=O)N3CCOCC3)CC2)CC1 | 3.3 | 10.9 | 3.3 | i | -0.228 | 2.4
CC(C)C(NC(=O)Cc1ccccc1[N+](=O)[O-])C(C)C | -1.0 | 15.4 | -6.8 | i | -0.0412 | 2.7
NC(=O)c1ccsc1NC(=O)COC(=O)Cc1cccc2ccccc12 | nt | 84.6* | -2.1 | i | -1 | 0.8
CN(C)S(=O)(=O)c1cccc(NC(=O)Cc2ccc(Cl)cc2)c1 | nt | 59.4 | 67.2* | i | -0.281 | 3.5
Cc1cccc(N(CC(O)CON=C2c3ccccc3-c3ccccc32)S(C)(=O)=O)c1 (stereo unspecified) | -13.3 | 70.4* | 56.1* | i | -0.789 | 3.0
Cc1cc(C)c(S(=O)(=O)Nc2cc(SCC(=O)O)c(O)c3ccccc23)cc1C | 3.2 | -2.6 | 99.3* | i | -1.01 | 2.5
NC(N)=N/N=C/c1ccc(Br)cc1 | 112.7* | -31.0 | 99.8* | i | -0.132 | 23.6*
Cn1c2ccccc2c(=O)c2c(=O)n(-c3ccccc3)c(C3CCCCC3)nc21 | 1.9 | 35.0 | 64.8* | i | -0.505 | 2.8
COc1ccc2c(c1)C1CC(C)(NC(=O)C1S(=O)(=O)c1ccc(F)cc1)O2 (stereo unspecified) | -2.9 | 13.1 | -1.2 | i | -0.032 | 6.1
CCN(CC)S(=O)(=O)c1ccc(OC)c(NC(=O)c2cccs2)c1 | 0.3 | -8.6 | 7.7 | i | -0.456 | 1.1
O=C(/C=C/c1c[nH]c2ccccc12)c1ccccc1 | 0.9 | 46.5 | 37.5 | i | 0.594 | 3.0
CC(C)(C)NC(=S)NCc1ccncc1 | -1.4 | 7.6 | 0.6 | i | 1.02 | 3.0
COc1cccc(-c2cc(=O)c3cc(NC(=O)c4ccc(Cl)cc4)ccc3[nH]2)c1 | -0.1 | -39.8 | -6.1 | i | 0.297 | 25.7*
COc1cc(C(=O)O)nc(OC)n1 | -1.0 | 7.7 | -6.3 | i | -0.597 | 2.2
CN(C)c1ccc2c(c1)OC(N)=C(C#N)C2c1cccc(F)c1 (stereo unspecified) | 98.8* | nt | 6.1 | i | 0.00304 | 7.7
O=C(Nc1ccc(Br)c(C(F)(F)F)c1)c1ccccc1 | 1.7 | 52.0 | 61.4* | i | 0.0329 | 1.3
CCOC(=O)c1ccc(N2C(=O)CC(Nc3ccc(CCO)cc3)C2=O)cc1 (stereo unspecified) | -2.0 | 17.3 | -3.9 | i | 0.401 | 4.0
CCOC(=O)c1cc(CC)sc1NC(=O)COC(=O)c1cc[n+]([O-])cc1 | -1.6 | 4.7 | -2.6 | i | -0.285 | 5.0
O=C(CS(=O)(=O)Cc1ccccc1)Nc1ccc(S(=O)(=O)N2CCCCCC2)cc1 | 4.4 | 49.3 | 51.9* | i | -0.0862 | 1.2
COc1ccc2ccccc2c1CN1CCN(Cc2ccccc2)CC1 | -2.3 | 16.8 | 56.0* | i | 1.27 | 3.1
O=C(O)CCC(=O)NCc1cn(-c2ccccc2)nc1-c1cccc(Br)c1 | -0.7 | -4.4 | 58.9* | i | 0.176 | 6.2
Cc1cc(C(=O)CCC(=O)N2CCN(S(=O)(=O)c3cccs3)CC2)c(C)s1 | nt | 28.7 | 88.4* | i | -0.103 | 2.9
CCN1/C(=C/c2ccc3ccccc3[n+]2CC)C=Cc2ccccc21 | nt | nt | 100.5* | + | 2.05 | 3.8
CN1CCN(CCCCOc2ccccc2C=O)CC1 | -0.5 | 2.8 | 99.6* | i | -0.742 | 4.3
CC1CCc2nn(CC(=O)NC3CCCC(C)C3C)cc2C1 (stereo unspecified) | 0.7 | 53.5 | -5.4 | i | 0.622 | 6.0
COC(=O)c1c(NC(=O)CSc2nnc(-c3ccco3)n2Cc2ccccc2)sc(C)c1C | nt | 50.3 | 64.8* | i | -0.142 | 1.8
Cc1ccc(CC(=O)O/N=C(\N)c2cccc([N+](=O)[O-])c2)cc1 | -2.0 | -21.7 | 80.2* | i | 0.482 | 1.2
Cc1cccc(NC(=O)C2C(c3ccccc3)C2(Cl)Cl)c1 (stereo unspecified) | -1.9 | 73.6* | 28.9 | i | -0.437 | 1.5
Cc1ccccc1C(=NC(=O)c1ccccc1)c1ccccc1 | -1.1 | 72.2* | 5.4 | i | 0.0602 | 2.6
